SUMO1 PPI mod = SUMO1-SIM interaction modulation | P63165 | SUMO1 binding to a labelled peptide, TR-FRET, 1 h | inhibition, % at 20 µM | 360,000 compounds, 0.33% hits; in the data active means inhibition above about 37%
Target sequence (P63165 whole entry, looked up): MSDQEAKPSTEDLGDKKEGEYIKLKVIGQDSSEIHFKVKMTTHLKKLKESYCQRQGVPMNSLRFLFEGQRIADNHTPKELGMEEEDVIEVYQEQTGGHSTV
LMPTP block = blocks human LMPTP phosphatase; recombinant LMPTP-A, OMFP fluorogenic substrate, fluorescence intensity; inhibition, % at 20 µM; 360,000 compounds, 0.22% hits; AID 651560;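 active means compounds that cut the enzyme signal by at least half of the control window in the single-dose screen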;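 further: plate controls were DMSO wells with enzyme plus substrate for no effect and substrate without enzyme for full effect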
Target sequence (P24666 whole entry, looked up): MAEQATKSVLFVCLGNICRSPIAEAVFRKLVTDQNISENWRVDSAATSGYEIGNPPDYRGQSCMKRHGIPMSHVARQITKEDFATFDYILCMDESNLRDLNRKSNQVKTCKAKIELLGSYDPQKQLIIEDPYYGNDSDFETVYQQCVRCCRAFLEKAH
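Test system: LMPTP-A, protein tyrosine phosphatase of low molecular weight; Input: 0.625 nM enzyme; Incubation: 50 min dark incubation at room temperature; Signal: endpoint fluorescence intensity from OMFP dephosphorylation; Read-out basis: % inhibition versus control wells.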
DNMT1 inh = DNMT1 (human) enzyme inhibition | AID 588458 | DNMT1 molecular beacon, Hinp1I cleavage, fluorescence | inhibition (reported as % activation of signal), % at 10 µM | 360,000 compounds, 0.83% hits; in the data active means inhibition above about 50%
STEP inh = inhibitors of human striatal-enriched phosphatase STEP | P54829 | recombinant STEP, OMFP fluorogenic substrate, fluorescence | inhibition, % at 20 µM | 360,000 compounds, 0.25% hits | AID 588621;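 active means inhibition at 20 µM, scaled per plate between control wells, above about 37%, limit read from the data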;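 further: 0% = DMSO with enzyme and substrate and 100% = substrate only without enzyme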
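System: isolated STEP enzyme; schedule: 20 min enzyme reaction at room temperature, protected from light; medium: Bis-Tris buffer pH 6.0, 2.5 mM DTT, 0.005% Tween 20; signal: fluorescence, 480/540 nm; dosing: single compound dose of 20 µM, 1% DMSO final; also added: OMFP substrate, 25 µM final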
Scp1 inh = blocks human Scp-1 phosphatase activity. Q9GZU7. Recombinant Scp1, phosphopeptide, malachite green phosphate absorbance. inhibition, % at 20 µM. 340,000 compounds, 0.88% hits. AID 493091;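 active means inhibition above about 50% at 20 µM, limit read from the data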;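 further: plate controls were DMSO wells with enzyme for no effect and wells lacking enzyme for full effect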
Target sequence (Q9GZU7 76-261 limits assumed): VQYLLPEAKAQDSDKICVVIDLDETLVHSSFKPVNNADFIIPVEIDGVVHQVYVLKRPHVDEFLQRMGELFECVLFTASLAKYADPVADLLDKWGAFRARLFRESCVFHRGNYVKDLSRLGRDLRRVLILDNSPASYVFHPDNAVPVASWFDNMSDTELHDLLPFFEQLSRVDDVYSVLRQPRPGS
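Incubation: 45 min enzyme reaction at room temperature / System: truncated SCP-1 phosphatase (76-261aa) / Reagent: Phospho 17-mer peptide substrate / Buffer or medium: Acidic Tris acetate buffer with magnesium and detergent / Signal: absorbance at 630 nm / Doses: one concentration, 20 µM, with 1.0% DMSO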
CSN deneddyl inh = blocks human CSN-mediated cullin deneddylation; Purified CSN, SCF-Nedd8-OG deneddylation, fluorescence polarization; Q92905; AID 651999; 360,000 compounds, 0.38% hits; inhibition, % at 12.5 µM;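 active means pattern-corrected inhibition above about 35%, with an unprinted fluorescence ratio check between 0.5 and 1.5, limit read from the data, passing the limit was not always enough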;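 further: 0% = enzyme with substrate and 100% = substrate without enzyme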
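Schedule: reaction 90 min, room temperature / Assay system: HEK293T-derived human Csn5 enzyme / Input: Csn5 at 0.24 nM final / Measure: inhibition of Csn5 cleavage, % / Control set: substrate-only high control, full reaction low control / Technique: fluorescence polarization of the substrate / Buffer or medium: Tris/NaCl/DTT buffer, pH 7.5 / Reagent: SCFSkp2-Nedd8OG substrate at 10 nM final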
* marks the source's active call; other numbers are inactive results; nt = no result given. Shown are actives, neighbours in structure and some others; about 1.9% of the full set was active somewhere.

SMILES	SUMO1 PPI mod	LMPTP block	DNMT1 inh	STEP inh	Scp1 inh	CSN deneddyl inh
Cc1cccn2c(=O)c3cc(C(N)=S)c(=N)n(CCCN4CCOCC4)c3nc12	-9	28	-4	9	-3	37*
O=C(Cn1cnc2sc(-c3ccccc3)cc2c1=O)NCc1ccco1	-9	-1	-4	-1	71*	-4
Cc1cccc(NC(=O)c2sc3nc(-c4ccc(F)cc4)cn3c2C)n1	5	0	-2	-1	-5	36*
COc1ccc(-c2cc(C(=O)Nc3cc(Br)ccc3O)no2)cc1	-1	69*	57*	29	-15	6
C=C1C(=O)N(C)CCC1C(CC)C(=O)OC (stereo not drawn)	-6	0	1	0	nt	7
COc1ccc(CCn2c(C3CCCCC3)nc3c(c(=O)c4ccccc4n3C)c2=O)cc1	34	104*	7	98*	1	-3
N#CC1(NC(=O)COC(=O)c2cc(O)c3ccccc3c2O)CCCCC1	-9	2	-20	0	85*	3
O=C(N/N=C/c1cccc([N+](=O)[O-])c1)c1ccc(COc2ccccc2-c2ccccc2)cc1	-2	3	0	2	-1	-15
CC(C)Cn1c(N)c(C(=O)COC(=O)c2cc(-c3ccccc3)nc3ccccc23)c(=O)n(C)c1=O	-29	5	-16	0	4	-2
CCOC(=O)c1[nH]c(C)c(C(=O)OCC(=O)N2CCc3ccccc32)c1C	6	0	-4	1	-7	-9
C=CC(=O)N1C/C(=C/c2ccc(F)cc2)C(=O)/C(=C\c2ccc(F)cc2)C1	76*	7	93*	24	85*	27
COCCOC(=O)c1[nH]c2c(c1C)C(=O)CC(c1ccc(F)cc1)C2 (stereo not drawn)	1	0	0	0	-7	-1
C=CC(=O)Nc1ccc(Nc2nc(NC3CCC(N(C)C)CC3)nc3c2ncn3C(C)C)cc1 (stereo not drawn)	-1	4	-13	-2	0	37*
O=C(N/C(=C\c1ccccc1)C(=O)N1CCOCC1)c1ccccc1Br	-1	0	1	-1	-5	-3
Cn1c2ccccc2c(=O)c2ccc(C#Cc3ccccn3)cc21	nt	nt	nt	nt	22	nt
COc1cccc(-c2cc(CNC(=O)[C@H]3O[C@@H](n4ccc(N)nc4=O)[C@H](O)[C@@H]3O)no2)c1	0	-2	3	1	nt	3
O=C(Nc1ccc(F)cc1F)c1noc2c1CCC2	4	14	88*	22	79*	32
CC(C)CCN1C(=O)c2cccc3c(N)ccc(c23)C1=O	-90	-5	122*	-114	-7	-75
CN(C(=S)NC(=O)c1ccccc1)C1CCCCC1	6	0	-1	-3	-2	46*
O=c1c(Br)ccc(Br)cc1Br	25	1	59*	74*	-10	21
CC(C)(C)c1ccc(C(=O)N2CCC2(C)C(=O)Nc2cccc3ccccc23)cc1 (stereo not drawn)	1	5	0	3	nt	3
COc1ccc(NC(=O)CSc2ccc3nnc(-c4ccccn4)n3n2)c(OC)c1	5	0	1	-2	-5	1
CCc1nnc(NC(=O)c2ccc3c(=O)n4c(nc3c2)CCC4)s1	5	1	0	0	nt	0
Cc1ccc(Nc2nc(N)nc(CSc3nnnn3-c3ccccc3)n2)cc1	2	3	29	-1	46	41*
NS(=O)(=O)c1cccc(C(=O)NC2CCSc3ccccc32)c1 (stereo not drawn)	-3	0	1	0	-3	0
Nc1nnc(SCC(=O)OCC(=O)c2ccccc2Br)s1	-3	0	1	0	-9	3
Cc1ccc(S(=O)(=O)Nc2ccc3c(c2)OCCO3)c(C)c1NS(C)(=O)=O	2	0	3	-1	-2	-4
O=C(O)CP(=O)(c1ccccc1)c1ccccc1	46*	0	1	-4	-11	-2
